According to ChEMBL document CHEMBL3774374, “The Effect of Small Molecules on Sterol Homeostasis: Measuring 7-Dehydrocholesterol in Dhcr7-Deficient Neuro2a Cells and Human Fibroblasts” (J Med Chem, 2016):
Calls of active or inactive are those of the source. The rule behind the calls is not given here.

Key:
[1] = biological target: T1, Delta(24)-sterol reductase (Homo sapiens) (UniProt Q15392); assay: Inhibition of DR24 in human SLOS fibroblasts assessed as decrease in 7-DHC levels at 100 nM after 5 days by LC-MS/GC-MS analysis
T1 sequence (whole entry): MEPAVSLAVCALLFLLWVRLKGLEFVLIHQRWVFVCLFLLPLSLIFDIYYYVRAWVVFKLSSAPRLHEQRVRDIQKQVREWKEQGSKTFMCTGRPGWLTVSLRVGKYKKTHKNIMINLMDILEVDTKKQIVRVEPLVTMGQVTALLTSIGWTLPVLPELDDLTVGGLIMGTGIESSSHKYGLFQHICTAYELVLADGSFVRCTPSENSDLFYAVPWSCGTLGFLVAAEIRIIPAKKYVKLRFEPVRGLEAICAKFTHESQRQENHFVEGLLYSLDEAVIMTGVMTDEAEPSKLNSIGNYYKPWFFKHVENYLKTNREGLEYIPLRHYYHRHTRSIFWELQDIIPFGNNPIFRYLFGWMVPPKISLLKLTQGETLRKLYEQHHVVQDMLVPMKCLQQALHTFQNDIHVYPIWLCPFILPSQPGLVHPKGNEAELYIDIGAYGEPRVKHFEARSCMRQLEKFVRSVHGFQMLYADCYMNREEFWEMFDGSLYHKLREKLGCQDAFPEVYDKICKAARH
Summary of the method: (§1)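 SLOS patient skin fibroblasts (passage 8–20; three different lines) grown in 96-well plates in delipidated serum with compound for 5 days. 7-DHC and cholesterol quantified by PTAD-derivatisation UPLC-MS with isotopic standards. Values expressed as percentage of 7-DHC in the same cells grown without compound.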

[2] = Cytotoxicity against human SLOS fibroblasts at 5 uM after 5 days by Cell Titer assay; assay type: cell-based; conditions: fibroblast, 120 h
[3] = biological target: T2, 3-beta-hydroxysteroid-Delta(8),Delta(7)-isomerase (Mus musculus) (UniProt P70245); assay: Inhibition of delta 8-7 isomerase in Dhcr7-deficient mouse Neuro2a cells assessed as decrease in 7-DHC levels at 1 uM by LC-MS/GC-MS analysis; assay type: cell-based
T2 sequence (whole entry): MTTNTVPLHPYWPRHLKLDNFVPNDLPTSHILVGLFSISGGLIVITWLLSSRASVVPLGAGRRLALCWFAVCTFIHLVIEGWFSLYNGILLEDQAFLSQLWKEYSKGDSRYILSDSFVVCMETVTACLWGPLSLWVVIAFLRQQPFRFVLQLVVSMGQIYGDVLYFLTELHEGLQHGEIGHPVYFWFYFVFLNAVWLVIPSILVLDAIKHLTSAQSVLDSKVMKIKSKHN
Summary of the method: (§2)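 Dhcr7-deficient Neuro2a cells (13000/well, 0.5% FBS medium) on predeposited compound, 24 h at 37 °C. Hoechst-stained and imaged to count cells. Lysed in methanol containing isotope-labelled sterol standards, derivatized with PTAD 20 min at RT, then isocratic C18 UPLC-MS/SRM. Remaining extract silylated with BSTFA for GC-MS, quantified against d7-cholesterol. Follow-up runs in triplicate.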

[4] = biological target: T3, Delta(24)-sterol reductase (Mus musculus) (UniProt Q8VCH6); assay: Inhibition of DR24 in Dhcr7-deficient mouse Neuro2a cells assessed as decrease in 7-DHC levels at 1 uM by LC-MS/GC-MS analysis; assay type: cell-based; summary of the method: as §2
T3 sequence (whole entry): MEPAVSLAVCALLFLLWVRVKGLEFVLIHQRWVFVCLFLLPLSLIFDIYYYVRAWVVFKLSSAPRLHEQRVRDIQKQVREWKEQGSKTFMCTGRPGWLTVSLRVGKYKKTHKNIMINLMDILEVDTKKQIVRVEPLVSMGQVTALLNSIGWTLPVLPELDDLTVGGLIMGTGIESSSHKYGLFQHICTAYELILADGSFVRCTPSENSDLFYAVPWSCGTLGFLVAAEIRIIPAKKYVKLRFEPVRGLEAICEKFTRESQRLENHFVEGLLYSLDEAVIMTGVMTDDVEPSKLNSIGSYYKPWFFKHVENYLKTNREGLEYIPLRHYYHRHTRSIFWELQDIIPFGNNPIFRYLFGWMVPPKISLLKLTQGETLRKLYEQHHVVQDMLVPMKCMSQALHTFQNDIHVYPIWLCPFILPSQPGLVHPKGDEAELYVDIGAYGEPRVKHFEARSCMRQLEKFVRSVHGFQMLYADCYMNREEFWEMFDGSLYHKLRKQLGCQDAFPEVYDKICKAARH

[5] = biological target: 3-beta-hydroxysteroid-Delta(8),Delta(7)-isomerase (Homo sapiens) (UniProt Q15125); assay: Inhibition of delta 8-7 isomerase in human SLOS fibroblasts assessed as decrease in 7-DHC levels at 100 nM after 5 days by LC-MS/GC-MS analysis; summary of the method: as §1
Sequence of 3-beta-hydroxysteroid-Delta(8),Delta(7)-isomerase (Homo sapiens) (Q15125 whole entry): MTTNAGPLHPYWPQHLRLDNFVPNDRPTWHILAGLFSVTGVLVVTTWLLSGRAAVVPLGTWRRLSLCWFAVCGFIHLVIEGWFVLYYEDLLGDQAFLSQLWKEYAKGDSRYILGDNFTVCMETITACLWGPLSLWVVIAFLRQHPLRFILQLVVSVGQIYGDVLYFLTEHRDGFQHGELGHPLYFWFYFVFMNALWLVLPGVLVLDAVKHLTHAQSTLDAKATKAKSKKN

[6] = biological target: T3, Delta(24)-sterol reductase (Mus musculus); assay: Inhibition of DR24 in mouse Neuro2a cells assessed as decrease in 7-DHC levels at 1 uM by LC-MS/GC-MS analysis; assay type: cell-based
Summary of the method: (§3)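 Control Neuro2a cells (10000/well, 0.5% FBS) on compound, 24 h. Hoechst cell count, then methanol lysis with labelled standards (d7-7-DHC, 13C3-desmosterol, 13C3-lanosterol), PTAD derivatization 20 min at RT, UPLC-MS SRM. GC-MS of silylated extract for further sterols.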

[7] = biological target: T2, 3-beta-hydroxysteroid-Delta(8),Delta(7)-isomerase (Mus musculus); assay: Inhibition of delta 8-7 isomerase in mouse Neuro2a cells assessed as decrease in 7-DHC levels at 1 uM by LC-MS/GC-MS analysis; assay type: cell-based; summary of the method: as §3
[8] = biological target: T2, 3-beta-hydroxysteroid-Delta(8),Delta(7)-isomerase (Mus musculus); assay: Inhibition of delta 8-7 isomerase in Dhcr7-deficient mouse Neuro2a cells assessed as increase in zymostenol levels at 1 uM by LC-MS/GC-MS analysis; assay type: cell-based
Summary of the method: (§4)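 Follow-up (verification) assay in 96-well plates, run as the 384-well screen, in triplicate, at varying compound concentrations. Cells counted by Hoechst imaging, washed with PBS, then lysed in MeOH with BHT/TPP and isotope standards (d7-Chol, d7-7-DHC, 13C3-Des, 13C3-Lan). Sterols derivatised with PTAD for 20 min at RT and quantified by C18 UPLC-MS (SRM). Remaining sample silylated with BSTFA and run on GC-MS, quantified against d7-Chol.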

[9] = biological target: T2, 3-beta-hydroxysteroid-Delta(8),Delta(7)-isomerase (Mus musculus); assay: Inhibition of delta 8-7 isomerase in Dhcr7-deficient mouse Neuro2a cells assessed as increase in zymosterol levels at 1 uM by LC-MS/GC-MS analysis; assay type: cell-based; summary of the method: as §4
[10] = biological target: T2, 3-beta-hydroxysteroid-Delta(8),Delta(7)-isomerase (Mus musculus); assay: Inhibition of delta 8-7 isomerase in Dhcr7-deficient mouse Neuro2a cells assessed as decrease in cholesterol levels at 1 uM by LC-MS/GC-MS analysis; assay type: cell-based; summary of the method: as §4
[11] = biological target: 3-beta-hydroxysteroid-Delta(8),Delta(7)-isomerase (Homo sapiens) (UniProt Q15125); assay: Inhibition of delta 8-7 isomerase in human SLOS fibroblasts assessed as decrease in 7-DHC levels at 10 nM after 5 days by LC-MS/GC-MS analysis
Summary of the method: (§5)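 SLOS patient skin fibroblasts (passage 8–20) grown in 96-well plates in delipidated serum with compound for 5 days; three different SLOS lines. Sterols quantified by PTAD-derivatized UPLC-MS plus GC-MS; 7-DHC expressed as percentage of untreated cells.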

Fibroblast = assay: Decrease in cholesterol levels in human SLOS fibroblasts at 10 nM after 5 days by LC-MS/GC-MS analysis; assay type: functional, cell-based; summary of the method: as §5
[12] = biological target: T2, 3-beta-hydroxysteroid-Delta(8),Delta(7)-isomerase (Mus musculus); assay: Inhibition of delta 8-7 isomerase in Dhcr7-deficient mouse Neuro2a cells assessed as decrease in 7-DHC levels at 200 nM after 24 hrs by LC-MS analysis; assay type: cell-based
Summary of the method: (§6)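 384-well screen: Dhcr7-deficient Neuro2a cells (13000/well) dispensed in 0.5% FBS medium onto predeposited compound (five wells each at 20 and 200 nM) and incubated 24 h at 37 °C. Nuclei Hoechst-stained and counted by automated imaging. Cells lysed in MeOH with deuterated and 13C standards, then derivatised with PTAD for 20 min at RT. 7-DHC measured by isocratic UPLC-MS (SRM) and expressed as pg per cell; DMSO wells served as controls.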

[13] = biological target: T2, 3-beta-hydroxysteroid-Delta(8),Delta(7)-isomerase (Mus musculus); assay: Inhibition of delta 8-7 isomerase in Dhcr7-deficient mouse Neuro2a cells assessed as decrease in 7-DHC levels at 20 nM after 24 hrs by LC-MS analysis; assay type: cell-based; summary of the method: as §6
[14] = biological target: T3, Delta(24)-sterol reductase (Mus musculus); assay: Inhibition of DR24 in Dhcr7-deficient mouse Neuro2a cells assessed as decrease in 7-DHC levels at 200 nM after 24 hrs by LC-MS analysis; assay type: cell-based
Summary of the method: (§7)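 384-well screen: Dhcr7-deficient Neuro2a cells (13000/well, 0.5% FBS) with compound at 20 or 200 nM (five wells each), 24 h at 37 °C. Cells counted after Hoechst imaging, then methanol lysis with d7-7-DHC standard, PTAD derivatization 20 min at RT, UPLC-MS SRM (7-DHC 560→365). Read-out is pg 7-DHC per cell.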

[15] = biological target: T3, Delta(24)-sterol reductase (Mus musculus); assay: Inhibition of DR24 in Dhcr7-deficient mouse Neuro2a cells assessed as decrease in 7-DHC levels at 20 nM after 24 hrs by LC-MS analysis; assay type: cell-based; summary of the method: as §7
[16] = biological target: T1, Delta(24)-sterol reductase (Homo sapiens); assay: Inhibition of DR24 in human SLOS fibroblasts assessed as decrease in 7-DHC levels at 10 nM after 5 days by LC-MS/GC-MS analysis; summary of the method: as §5
N2a [17] = assay: Increase in 7-DHC levels in mouse Neuro2a cells at 100 nM by LC-MS analysis; assay type: functional
Summary of the method: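 Control Neuro2a cells in 96-well plates, treated at 1, 10 and 100 nM. 7-DHC measured by PTAD derivatization and UPLC-MS against deuterated 7-DHC standard; n > 3.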

N2a [18] = assay: Decrease in desmosterol levels in mouse Neuro2a cells by LC-MS analysis; assay type: functional, cell-based; summary of the method: as §3
N2a [19] = assay: Decrease in lanosterol levels in mouse Neuro2a cells by LC-MS analysis; assay type: functional, cell-based; summary of the method: as §3
N2a [20] = assay: Increase in 7-DHC levels in Dhcr7-deficient mouse Neuro2a cells at 200 nM after 24 hrs by LC-MS analysis; assay type: functional, cell-based; summary of the method: as §7

For CN(C)CCOc1ccc(/C(=C(/CCCl)c2ccccc2)c2ccccc2)cc1 [TOREMIFENE], the inhibition [1] was “Active”, the Activity [2] was “Toxic” and the inhibition [3] was “Active”. The inhibition [4] was “Active”, the inhibition [5] was “Active” and the inhibition [6] was “Active”. For the same compound, the “Activity (decrease in 7-DHC levels)” value [7] was “Active”, the inhibition [8] was “Active” and the inhibition [9] was “Active”. The inhibition [10] was “Active”.
In the case of CCN(CC)CCOc1ccc(C(=C(Cl)c2ccccc2)c2ccccc2)cc1 [CLOMIPHENE], the inhibition [11] is reported as “Active”, the Activity [2] is reported as “Non-toxic” and the inhibition [3] is reported as “Active”. The inhibition [4] was “Active”, the Activity (Fibroblast) was “inactive” and the “Decrease in 7-DHC levels (active/inactive call)” value [6] was “Active”. For the same compound, the inhibition [12] was “Active”, the inhibition [13] was “Active” and the inhibition [14] was “Active”. For the same compound, the inhibition [15] was “Active”, the “Activity (decrease in 7-DHC levels)” value [7] was “Active” and the inhibition [8] was “Active”. The inhibition [9] was “Active”, the inhibition [10] was “Active” and the inhibition [16] was “Active”.
For O=C1CCc2ccc(OCCCCN3CCN(c4cccc(Cl)c4Cl)CC3)cc2N1 [ARIPIPRAZOLE], the “fold change (FC)” value (N2a [17]) was 40, the Activity (N2a [18]) was “Active” and the Activity (N2a [19]) was “Active”. The Activity (N2a [20]) was “Active”.
